From ChEMBL document CHEMBL1275331, “Discovery of a novel 5-HT(3) antagonist/5-HT(1A) agonist 3-amino-5,6,7,8-tetrahydro-2-{4-[4-(quinolin-2-yl)piperazin-1-yl]butyl}quinazolin-4(3H)-one (TZB-30878) as an orally bioavailable agent for irritable bowel syndrome” (J Med Chem, 2010) come the findings set out here.

Active and inactive are the calls of the source. No cut-off for these calls is given here.

Data set [1] has as its target Neuropeptide Y receptor type 1 (Homo sapiens, UniProt P25929). The experiment in a line: Displacement of [125I]peptide YY from NPY1 receptor in human SK-N-MC cells. The data set is classed as cell-based. Background: Loss of bound radioactivity is the signal in a displacement assay; it reports binding, not function.
A short description of data set [2]: Ratio of drug level in brain to blood in Sprague-Dawley rat at 3 mg/kg, po after 8 hrs. The data set is classed as ADME, organism-based. The arrangement: dose 3 mg/kg, route oral. The method, boiled down:
(§1)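 Rats dosed 3 mg/kg orally; total compound levels measured in brain and blood at 2, 4 and 8 h, brain/blood ratio derived. Mean ± SD of three rats.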

In data set [3] the target is Histamine H1 receptor (Homo sapiens, UniProt P35367). The experiment in a line: Displacement of [3H]pyrilamine from human recombinant histamine H1 receptor.
A short description of data set [4]: Displacement of [3H]GABA from rat cerebral cortex GABA(A) receptor. It is filed as tissue-based.
The target of data set [5] is Adrenergic receptor alpha-2 (Rattus norvegicus, UniProt P22086+P19328+P22909). The experiment in a line: Displacement of [3H]RX821002 from rat cerebral cortex alpha2 adrenergic receptor. The data set is classed as tissue-based.
For data set [6], the target named is Sodium-dependent noradrenaline transporter (Homo sapiens, UniProt P23975). The experiment in a line: Displacement of [3H]nisoxetine from human recombinant NET.
In data set [7] the target is Mu-type opioid receptor (Homo sapiens, UniProt P35372). The experiment in a line: Displacement of [3H]DAMGO from human recombinant mu opioid receptor.
In data set [8] the target is T1, 5-hydroxytryptamine receptor 3A (Cavia porcellus) (UniProt O70212).
T1 sequence (whole entry): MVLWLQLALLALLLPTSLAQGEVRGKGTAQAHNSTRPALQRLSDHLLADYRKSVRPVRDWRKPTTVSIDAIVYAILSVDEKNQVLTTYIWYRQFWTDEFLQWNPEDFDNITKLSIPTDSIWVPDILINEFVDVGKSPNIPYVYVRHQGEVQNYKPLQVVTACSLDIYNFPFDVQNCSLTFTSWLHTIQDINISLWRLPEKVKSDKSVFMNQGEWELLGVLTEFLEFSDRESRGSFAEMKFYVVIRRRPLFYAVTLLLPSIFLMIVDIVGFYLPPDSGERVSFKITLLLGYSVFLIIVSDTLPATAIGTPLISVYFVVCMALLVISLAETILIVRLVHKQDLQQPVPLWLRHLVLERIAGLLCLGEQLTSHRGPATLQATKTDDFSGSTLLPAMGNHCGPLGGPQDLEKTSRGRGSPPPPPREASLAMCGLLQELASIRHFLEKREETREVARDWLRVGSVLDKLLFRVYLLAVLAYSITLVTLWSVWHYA
The experiment in a line: Inhibition of 5HT3 receptor-mediated contraction of guinea pig ileum at 1 umol/L after 20 mins relative to control. It is filed as tissue-based. The method, boiled down:
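Ileum strips in Tyrode solution at 37 °C, gassed 5% CO2/95% O2, isotonic contractions under 1 g load. After at least 3 stable contractions to 10 μM 2-methyl-5-HT, tissue exposed to compound or DMSO vehicle for 20 min, then 10 μM 2-methyl-5-HT re-added; contraction expressed as % inhibition of control.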

Data set [9] in a line: Ratio of drug level in brain to blood in Sprague-Dawley rat at 3 mg/kg, po after 4 hrs. It is filed as ADME, organism-based. The arrangement: dose 3 mg/kg, route oral. The method, boiled down: as §1
Data set [10] relates to Rattus norvegicus. The experiment in a line: […] activity in rat assessed as inhibition of 5HT-induced bradycardia at 10 ug/kg, iv by von Benzold-Jarisch reflex assay. It is filed as functional.
Data set [11] concerns the target Adrenergic receptor alpha-1 (Rattus norvegicus, UniProt P15823+P23944+P43140). The experiment in a line: Inhibition of rat alpha1 adrenergic receptor.
Data set [12] has as its target Muscarinic acetylcholine receptor M2 (Homo sapiens, UniProt P08172). The experiment in a line: Displacement of [3H]AF-DX384 from human recombinant muscarinic M2 receptor.
Data set [13] addresses T2, 5-hydroxytryptamine receptor 1A (Homo sapiens, UniProt P08908).
T2 sequence (P08908 whole entry): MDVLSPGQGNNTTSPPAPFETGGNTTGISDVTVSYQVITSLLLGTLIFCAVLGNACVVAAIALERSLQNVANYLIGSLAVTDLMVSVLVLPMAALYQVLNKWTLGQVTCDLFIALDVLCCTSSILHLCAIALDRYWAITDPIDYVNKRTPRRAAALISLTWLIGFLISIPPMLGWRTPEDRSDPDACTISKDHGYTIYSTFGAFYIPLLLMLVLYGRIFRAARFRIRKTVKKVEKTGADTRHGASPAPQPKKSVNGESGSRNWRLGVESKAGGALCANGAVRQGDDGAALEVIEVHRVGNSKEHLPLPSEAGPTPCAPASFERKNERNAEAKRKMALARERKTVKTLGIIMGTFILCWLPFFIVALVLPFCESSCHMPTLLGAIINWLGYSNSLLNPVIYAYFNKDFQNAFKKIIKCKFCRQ
The experiment in a line: Agonist activity at human cloned 5HT1A receptor expressed in CHO cells assessed as stimulation of [35S]GTPgammaS binding after 30 mins by liquid scintillation counting. The data set is classed as functional, cell-based. The method, boiled down:
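Membranes from CHO cells expressing human 5-HT1A were diluted in 20 mM HEPES/3 mM MgCl2/120 mM NaCl, pH 7.4. They were preincubated with 20 μM GDP and test drug for 20 min at 30 °C, then held on ice for 15 min. [35S]GTPγS (100 pM) was added for 30 min at 30 °C. Samples were filtered, washed with cold HEPES/MgCl2 buffer, and bound radioactivity counted; EC50 and Emax reported.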
(GTPγS resists hydrolysis and so accumulates on activated G proteins.)

For data set [14], the target named is T2, 5-hydroxytryptamine receptor 1A. The experiment in a line: Displacement of 8-hydroxy-[3H]DPAT from human recombinant 5HT1A receptor.
Data set [15] concerns the target Kappa-type opioid receptor (Cavia porcellus, UniProt P41144). The experiment in a line: Displacement of [3H]U69593 from guinea pig cerebellum kappa opioid receptor. It is filed as tissue-based.
Data set [16] has as its system Rattus norvegicus. The experiment in a line: Induction of 5HT1A receptor-mediated behavioral activity in rat assessed as appearance of flat body posture at 10 mg/kg, iv after 30 mins. It is filed as functional, organism-based. The arrangement: dose 10 mg/kg. Summed up:
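Rats were conditioned to test procedures over 2 weeks and acclimated to the test cage for 1 h. Vehicle was saline containing diluted HCl. Lower lip retraction and flat body posture were scored on a 0–3 scale at 5, 10, 20 and 30 min after dosing.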

In data set [17] the test system is Rattus norvegicus. The experiment in a line: Effect on 5HT1A receptor-mediated hypothermic effect in rat assessed as change in rectal temperature at 10 mg/kg, iv after 30 mins. The data set is classed as functional, organism-based. The arrangement: dose 10 mg/kg. Summed up: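 Rats were conditioned over 2 weeks and acclimated to the cage for 1 h before dosing (vehicle: saline with diluted HCl). Rectal temperature was recorded with a thermistor probe inserted 3 cm, before and 30 min after administration. The change in temperature was reported.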

The target of data set [18] is D(1A) dopamine receptor (Homo sapiens, UniProt P21728). The experiment in a line: Displacement of [3H]SCH23390 from human recombinant dopamine D1 receptor.
Data set [19] deals with Muscarinic acetylcholine receptor M3 (Homo sapiens, UniProt P20309). The experiment in a line: Displacement of [3H]4-DAMP from human recombinant muscarinic M3 receptor.
The target in data set [20] is 5-hydroxytryptamine receptor 5A (Homo sapiens, UniProt P47898). The experiment in a line: Displacement of [3H]LSD from human recombinant 5HT5A receptor.
The target in data set [21] is Neuropeptide Y receptor type 2 (Homo sapiens, UniProt P49146). The experiment in a line: Displacement of [125I]peptide YY from NPY2 receptor in human KAN-TS cells. It is filed as cell-based.
A short description of data set [22]: Drug level in Sprague-Dawley rat brain at 3 mg/kg, po after 2 hrs by HPLC analysis. The data set is classed as ADME, organism-based. The arrangement: dose 3 mg/kg, route oral. As to conditions: read-out: Drug uptake. The method, boiled down:
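Total compound concentration was measured in brain and blood at 2, 4 and 8 h after a single oral 3 mg/kg dose. Brain/blood ratio was also derived. Values are mean ± SD of three rats.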

Data set [23] addresses 5-hydroxytryptamine receptor 7 (Homo sapiens, UniProt P34969). The experiment in a line: Displacement of [3H]LSD from human recombinant 5HT7 receptor.

Sodium-dependent noradrenaline transporter, sequence (P23975 whole entry): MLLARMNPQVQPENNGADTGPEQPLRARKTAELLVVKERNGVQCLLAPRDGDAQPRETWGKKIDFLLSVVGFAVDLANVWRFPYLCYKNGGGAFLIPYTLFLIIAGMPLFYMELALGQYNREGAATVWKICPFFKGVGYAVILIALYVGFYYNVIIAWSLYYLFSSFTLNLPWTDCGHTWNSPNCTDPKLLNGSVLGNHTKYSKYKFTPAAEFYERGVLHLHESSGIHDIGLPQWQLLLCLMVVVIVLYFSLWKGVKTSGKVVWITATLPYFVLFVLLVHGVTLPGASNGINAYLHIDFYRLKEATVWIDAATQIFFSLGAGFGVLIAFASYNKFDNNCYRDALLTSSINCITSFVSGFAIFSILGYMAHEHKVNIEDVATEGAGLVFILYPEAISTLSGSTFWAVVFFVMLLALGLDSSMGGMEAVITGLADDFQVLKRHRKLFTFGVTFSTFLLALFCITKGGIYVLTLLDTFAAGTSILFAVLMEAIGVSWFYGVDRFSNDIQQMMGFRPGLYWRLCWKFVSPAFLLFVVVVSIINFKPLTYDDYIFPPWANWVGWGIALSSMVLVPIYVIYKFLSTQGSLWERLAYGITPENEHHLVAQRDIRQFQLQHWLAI
D(1A) dopamine receptor, sequence (P21728 whole entry): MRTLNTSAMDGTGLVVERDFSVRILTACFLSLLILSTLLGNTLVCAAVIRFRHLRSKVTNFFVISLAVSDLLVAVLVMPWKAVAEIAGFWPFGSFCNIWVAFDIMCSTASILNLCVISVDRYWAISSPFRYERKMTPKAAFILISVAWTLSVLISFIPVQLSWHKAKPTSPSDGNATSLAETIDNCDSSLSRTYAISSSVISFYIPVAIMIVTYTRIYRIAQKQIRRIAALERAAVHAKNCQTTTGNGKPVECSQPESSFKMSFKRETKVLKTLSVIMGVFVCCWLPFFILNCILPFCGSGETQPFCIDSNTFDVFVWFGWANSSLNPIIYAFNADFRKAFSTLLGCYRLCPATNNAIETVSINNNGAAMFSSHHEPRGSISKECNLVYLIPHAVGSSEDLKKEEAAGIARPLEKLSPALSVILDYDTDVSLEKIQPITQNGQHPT
Mu-type opioid receptor, sequence (P35372 whole entry): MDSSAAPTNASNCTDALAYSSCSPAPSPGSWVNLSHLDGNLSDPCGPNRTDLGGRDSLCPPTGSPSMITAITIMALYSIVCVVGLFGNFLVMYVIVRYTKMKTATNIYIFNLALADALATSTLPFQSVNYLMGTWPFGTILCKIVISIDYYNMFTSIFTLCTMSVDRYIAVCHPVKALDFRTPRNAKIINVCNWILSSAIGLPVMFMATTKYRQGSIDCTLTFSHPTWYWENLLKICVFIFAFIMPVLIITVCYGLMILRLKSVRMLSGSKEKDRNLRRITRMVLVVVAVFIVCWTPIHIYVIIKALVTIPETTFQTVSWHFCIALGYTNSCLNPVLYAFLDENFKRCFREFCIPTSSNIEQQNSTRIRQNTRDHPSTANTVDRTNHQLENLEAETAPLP
5-hydroxytryptamine receptor 5A, sequence (P47898 whole entry): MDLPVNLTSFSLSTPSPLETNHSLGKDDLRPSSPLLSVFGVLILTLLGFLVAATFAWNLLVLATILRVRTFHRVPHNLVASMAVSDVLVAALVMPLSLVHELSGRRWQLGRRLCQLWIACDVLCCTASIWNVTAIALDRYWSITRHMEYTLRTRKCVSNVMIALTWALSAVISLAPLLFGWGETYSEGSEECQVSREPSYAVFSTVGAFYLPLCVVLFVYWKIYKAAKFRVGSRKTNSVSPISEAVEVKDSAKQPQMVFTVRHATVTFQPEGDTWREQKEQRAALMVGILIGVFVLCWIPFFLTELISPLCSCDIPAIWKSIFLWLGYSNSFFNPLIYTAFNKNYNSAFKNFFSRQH
Neuropeptide Y receptor type 1, sequence (P25929 whole entry): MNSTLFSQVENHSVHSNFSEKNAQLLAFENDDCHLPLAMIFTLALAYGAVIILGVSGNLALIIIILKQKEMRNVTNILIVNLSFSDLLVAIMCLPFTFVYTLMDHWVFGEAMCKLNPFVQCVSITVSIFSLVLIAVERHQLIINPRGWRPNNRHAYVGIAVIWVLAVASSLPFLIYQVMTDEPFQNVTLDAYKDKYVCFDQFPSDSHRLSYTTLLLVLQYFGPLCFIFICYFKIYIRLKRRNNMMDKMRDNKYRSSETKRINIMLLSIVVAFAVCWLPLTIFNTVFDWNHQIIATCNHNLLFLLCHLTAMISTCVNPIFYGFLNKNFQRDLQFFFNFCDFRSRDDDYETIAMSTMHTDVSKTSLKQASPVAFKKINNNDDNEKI
Muscarinic acetylcholine receptor M2, sequence (P08172 whole entry): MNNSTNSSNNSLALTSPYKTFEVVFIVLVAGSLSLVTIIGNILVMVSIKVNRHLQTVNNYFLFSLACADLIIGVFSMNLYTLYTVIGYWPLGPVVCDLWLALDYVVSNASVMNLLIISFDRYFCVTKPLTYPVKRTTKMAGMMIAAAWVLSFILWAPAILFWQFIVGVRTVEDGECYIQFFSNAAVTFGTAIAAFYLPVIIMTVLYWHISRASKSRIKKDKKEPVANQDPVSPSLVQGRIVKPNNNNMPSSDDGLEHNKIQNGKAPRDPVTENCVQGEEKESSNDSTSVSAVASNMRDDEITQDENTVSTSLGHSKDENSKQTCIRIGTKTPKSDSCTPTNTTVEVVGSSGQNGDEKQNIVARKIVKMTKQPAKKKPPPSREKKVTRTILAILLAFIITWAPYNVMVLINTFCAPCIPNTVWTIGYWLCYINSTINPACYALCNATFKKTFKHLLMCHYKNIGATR
Neuropeptide Y receptor type 2, sequence (P49146 whole entry): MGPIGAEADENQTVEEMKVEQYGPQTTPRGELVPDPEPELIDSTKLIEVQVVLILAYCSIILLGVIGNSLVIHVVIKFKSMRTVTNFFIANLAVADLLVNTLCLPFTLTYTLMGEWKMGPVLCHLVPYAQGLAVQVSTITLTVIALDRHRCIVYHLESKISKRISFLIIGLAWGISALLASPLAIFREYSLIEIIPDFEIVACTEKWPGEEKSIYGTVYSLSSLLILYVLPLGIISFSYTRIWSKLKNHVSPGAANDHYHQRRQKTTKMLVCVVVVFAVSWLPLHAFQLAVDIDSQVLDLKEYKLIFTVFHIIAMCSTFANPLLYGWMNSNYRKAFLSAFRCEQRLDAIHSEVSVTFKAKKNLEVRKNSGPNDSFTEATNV
Kappa-type opioid receptor, sequence (P41144 whole entry): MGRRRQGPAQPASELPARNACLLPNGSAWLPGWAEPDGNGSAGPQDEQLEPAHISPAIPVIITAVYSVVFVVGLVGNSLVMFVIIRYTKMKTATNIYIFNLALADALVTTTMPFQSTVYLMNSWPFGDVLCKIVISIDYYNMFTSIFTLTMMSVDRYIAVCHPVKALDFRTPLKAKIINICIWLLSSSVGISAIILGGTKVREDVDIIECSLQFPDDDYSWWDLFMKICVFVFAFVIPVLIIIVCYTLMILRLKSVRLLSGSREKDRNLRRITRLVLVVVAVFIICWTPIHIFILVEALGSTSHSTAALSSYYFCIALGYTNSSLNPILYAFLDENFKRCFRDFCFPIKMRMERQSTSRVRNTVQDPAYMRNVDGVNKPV
Muscarinic acetylcholine receptor M3, sequence (P20309 whole entry): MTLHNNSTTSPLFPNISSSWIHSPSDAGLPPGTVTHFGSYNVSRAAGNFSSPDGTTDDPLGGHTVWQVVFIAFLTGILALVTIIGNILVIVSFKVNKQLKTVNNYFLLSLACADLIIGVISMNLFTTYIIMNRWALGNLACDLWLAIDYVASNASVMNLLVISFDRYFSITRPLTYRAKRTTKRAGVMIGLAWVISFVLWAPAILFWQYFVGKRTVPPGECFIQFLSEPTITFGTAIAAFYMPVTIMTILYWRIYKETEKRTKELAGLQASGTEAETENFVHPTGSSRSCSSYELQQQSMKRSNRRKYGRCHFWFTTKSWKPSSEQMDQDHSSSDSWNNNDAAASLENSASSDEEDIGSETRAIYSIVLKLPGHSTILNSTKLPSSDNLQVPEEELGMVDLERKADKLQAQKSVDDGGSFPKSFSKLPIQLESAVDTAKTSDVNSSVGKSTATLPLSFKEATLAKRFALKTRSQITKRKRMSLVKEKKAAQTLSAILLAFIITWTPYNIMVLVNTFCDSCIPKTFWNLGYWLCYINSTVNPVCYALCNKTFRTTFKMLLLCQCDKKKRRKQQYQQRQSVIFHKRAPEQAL
5-hydroxytryptamine receptor 7, sequence (P34969 whole entry): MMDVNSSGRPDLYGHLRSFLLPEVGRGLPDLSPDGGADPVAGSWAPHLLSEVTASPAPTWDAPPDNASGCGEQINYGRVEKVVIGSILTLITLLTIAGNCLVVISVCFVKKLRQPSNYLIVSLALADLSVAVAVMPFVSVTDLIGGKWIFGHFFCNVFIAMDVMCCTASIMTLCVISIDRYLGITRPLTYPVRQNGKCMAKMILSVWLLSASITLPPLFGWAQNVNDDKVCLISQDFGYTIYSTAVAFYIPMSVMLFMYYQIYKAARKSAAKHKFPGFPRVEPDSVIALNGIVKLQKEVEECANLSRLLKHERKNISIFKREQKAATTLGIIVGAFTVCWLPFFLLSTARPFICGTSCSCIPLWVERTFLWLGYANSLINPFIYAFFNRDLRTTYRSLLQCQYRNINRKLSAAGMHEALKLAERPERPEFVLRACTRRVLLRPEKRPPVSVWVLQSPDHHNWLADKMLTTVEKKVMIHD

Regarding `Nn1c(CCCCN2CCN(c3ccc4ccccc4n3)CC2)nc2c(c1=O)CCCC2`, the IC50 was greater than 1000 nM in data set [1]; 1000 nM in data set [3]; greater than 1000 nM in data set [4]; greater than 1 ×10⁻⁶ mol/L in [5]; greater than 1000 nM in data set [6]; greater than 1000 nM in data set [7]. The IC50 in data set [11] is greater than 100 nM; in data set [12], greater than 1000 nM; in data set [14], greater than 1.36 nM; in data set [15] it was greater than 1000 nM; in data set [18], greater than 1000 nM; in data set [19], greater than 1000 nM. Further, the figures for the IC50 in data set [20], in data set [21] and in data set [23] were greater than 1000 nM, greater than 1000 nM and 1000 nM, respectively. Also, the Kp at 8 h in data set [2] came to 6.54. Besides, the inhibition in [8] worked out at 96.8%. In [9], the Kp at 4 h amounted to 4.4. Further, the inhibition in vivo at 0.01 mg/kg in data set [10] was no more than 64%. Moreover, in [13], the EC50 amounted to 22.3 nM. Also, the outcome in data set [16] was Active. The deltaT in [17] was -1.4 °C. Besides, in data set [22], the concentration at 2 h stood at 160 nM.

The term Kp denotes tissue or fluid exposure divided by exposure in the circulation. As usually defined, the inhibition is the change of the read-out against control, counted positive when it falls. Lower therefore signals little suppression. The inhibition in vivo is the percentage by which the read-out fell short of the control. The EC50 is the midpoint of the concentration-response curve.
